Compound activity from PubChem.
A selection: hits, their analogues and other compounds. The true share with any hit is near 1.6%.
PG9 Ab binder: small molecules binding HIV-1 gp120 antibody PG9. TR-FRET gp120-PG9 antibody binding. inhibition, % at 6.7 µM. 360,000 tested, 0.43% active; in the data active = inhibition above about 8.5%
NR2E3 ag-1: NR2E3 (human) agonism. GST-NR2E3/biotin-RetCOR TR-FRET, 1536-well. inhibition of corepressor binding, % at 4.78 µM. AID 2300. 320,000 tested, 0.12% active;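 active = percent inhibition above the cutoff of mean plus 3 SD of all tested compounds, set per screening campaign, cut at about 20% in these data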
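Material: NR2E3–RetCOR corepressor complex / Amount: 1.35 nM GST-NR2E3 / Medium: Tris pH 7.5 / Compound: single nominal compound dose of 4.8 µM / Incubation: 5 h at 4 °C / Technique: TR-FRET, Eu(K)-anti-GST donor, streptavidin-D2 acceptor, ex 340, em 617/671 nm / Read-out basis: percent loss of FRET ratio relative to control wells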
VLA-4 inh: inhibition in a human VLA-4 binding assay. VLA-4 expressing cells, ligand binding flow cytometry. inhibition, % (about 7 µM as worked out from the volumes in the protocol). 330,000 tested, 0.2% active. AID 2557; in the data active = inhibition above about 50%
NR1D1 modulator: modulators of human Rev-erb alpha DNA binding | P20393 | Rev-erbα–FITC-DNA binding, fluorescence polarization, 90 min | activity, % at 10 µM | 370,000 tested, 0.79% active;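 active = activity above about 14%, limit read from the data; passing the limit was not always enough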
Target sequence (P20393 whole entry, looked up): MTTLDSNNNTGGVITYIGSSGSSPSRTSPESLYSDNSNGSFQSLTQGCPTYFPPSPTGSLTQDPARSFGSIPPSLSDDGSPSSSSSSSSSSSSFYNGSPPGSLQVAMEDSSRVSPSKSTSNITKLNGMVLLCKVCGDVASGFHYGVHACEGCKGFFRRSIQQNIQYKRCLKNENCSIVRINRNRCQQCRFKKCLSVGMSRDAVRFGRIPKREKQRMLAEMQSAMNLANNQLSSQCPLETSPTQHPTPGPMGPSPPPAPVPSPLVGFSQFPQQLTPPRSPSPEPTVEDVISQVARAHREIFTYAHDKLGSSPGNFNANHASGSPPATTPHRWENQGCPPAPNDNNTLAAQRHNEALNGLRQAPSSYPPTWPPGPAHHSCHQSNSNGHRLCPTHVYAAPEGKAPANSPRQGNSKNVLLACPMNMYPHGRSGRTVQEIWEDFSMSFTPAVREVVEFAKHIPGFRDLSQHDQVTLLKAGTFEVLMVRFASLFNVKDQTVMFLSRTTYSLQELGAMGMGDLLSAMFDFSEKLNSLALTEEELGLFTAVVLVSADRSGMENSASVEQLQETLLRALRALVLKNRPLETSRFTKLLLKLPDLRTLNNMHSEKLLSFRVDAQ
NR2E3 ag-2: agonists of human NR2E3 nuclear receptor; inhibition of corepressor binding, % at 3.98 µM; Q9Y5X4; 360,000 tested, 0.35% active; CHO-S Gal4-NCOR/VP16-NR2E3 two-hybrid, luciferase;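 active = inhibition above the mean of all tested compounds plus 3 SD, cut at about 70% in these data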;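 note: higher means lower luciferase signal from less NR2E3 corepressor binding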
NR2E3 agonist cf: NR2E3 (human) agonism, confirmation | shares compounds with NR2E3 ag-1 | cell-free NR2E3 corepressor release, TR-FRET, 5 h | activation (reported as inhibition), % at 3.98 µM | 360 tested, 39% active; in the data active = activation above about 20%
PPARg-NCOR2 ctr: releases PPARgamma from NCOR2 in NR2E3 counter-screen; shares compounds with NR2E3 ag-1; TR-FRET PPARg-NCOR2 coregulator interaction, biochemical; inhibition, % at 3.98 µM; 360 tested, 45% active; in the data active = inhibition above about 20%
Of the large screens only hits and unclear results are named; the others gave an inactive call (follow-up assays come after a bar, where shown).

CCOc1ccc(-n2nc3c(=S)[nH]nc(C)c3c2C)cc1	PG9 Ab binder 42, NR2E3 ag-1 26 | NR2E3 agonist cf inactive | PPARg-NCOR2 ctr 22
Cc1nnc(NC(=O)c2sc3ccccc3c2Cl)s1	none
C[C@H]1[C@@H](OC(=O)Nc2cc(Cl)ccc2Cl)CC[C@@]23CCCN2C(=O)CCC[C@@H]13	none (no result: PG9 Ab binder, NR2E3 ag-1, VLA-4 inh, NR2E3 ag-2)
CCSc1cnn(-c2ccccc2)c(=O)c1SCC	NR2E3 ag-1 21 | NR2E3 agonist cf inactive | PPARg-NCOR2 ctr inactive
CCCn1c(C)cs/c1=N\C(=S)Nc1ccccc1	NR2E3 ag-1 26 | NR2E3 agonist cf inactive | PPARg-NCOR2 ctr inactive
COC(=O)c1c(Cl)c2n3ccccc3c(C)c(-c3ccccc3)c-2c1C(=O)OC	NR2E3 ag-1 61 | NR2E3 agonist cf 69 | PPARg-NCOR2 ctr 70
COc1cc(Br)c(C(=O)c2nccc3cc(OC)c(OC)cc23)cc1OC	NR2E3 ag-1 28 | NR2E3 agonist cf 24 | PPARg-NCOR2 ctr inactive
CC/C=C\C/C=C\C/C=C\C/C=C\C/C=C\CCCC(=O)OCC	none (no result: PG9 Ab binder, NR2E3 ag-1, VLA-4 inh, NR2E3 ag-2)
CCOc1ccc(-n2nc3c(=O)[nH]nc(C)c3c2C)cc1	none
CN(C)S(=O)(=O)c1cccc(COC(=O)Cc2c(F)cccc2Cl)c1	none
Cc1cc(=O)n(C2CCS(=O)(=O)C2)[nH]1 (centres undefined)	NR2E3 ag-1 33 | NR2E3 agonist cf inactive | PPARg-NCOR2 ctr inactive
Nc1ccc(N2CCCCC2)c2nonc12	NR2E3 ag-1 43 | NR2E3 agonist cf inactive | PPARg-NCOR2 ctr inactive
COCCCn1c(=O)/c(=C\c2ccccc2OC(F)F)s/c1=C(/C#N)C(N)=O	none
COc1ccc(Cn2c(-c3ccc(OC)cc3)nc3c(c(=O)c4ccccc4n3C)c2=O)cc1	NR2E3 ag-1 41 (no result: PG9 Ab binder, NR1D1 modulator, NR2E3 ag-2) | NR2E3 agonist cf 29 | PPARg-NCOR2 ctr 20
O=C(C1=C(O)C(=O)N(Cc2ccco2)C1c1ccccc1)c1cccs1 (centres undefined)	NR2E3 ag-1 20 | NR2E3 agonist cf inactive | PPARg-NCOR2 ctr inactive
CCOC(=O)Cc1csc(NC(=O)CSc2nccn2C)n1	none
CC(OC(=O)CCC(=O)c1ccc(Cl)s1)C(=O)NC1(C#N)CCCCC1 (centres undefined)	NR2E3 ag-1 24 | NR2E3 agonist cf inactive | PPARg-NCOR2 ctr inactive
Cc1cc(C(=O)O[C@@H]2CCC[C@]3(C(=O)N(Cc4ccccc4)c4ccccc43)[C@H]2NC(=O)CCc2ccccc2)no1	none (no result: PG9 Ab binder, NR2E3 ag-1, VLA-4 inh, NR2E3 ag-2)
Cc1occc1C(=O)N1CCN(c2ccccc2)CC1	none
CC1NC(=O)NC1CCCCCC(=O)Nc1ccc(F)cc1 (centres undefined)	NR2E3 ag-1 86 | NR2E3 agonist cf 89 | PPARg-NCOR2 ctr 90
O=C(O)C(O)[C@H](O)[C@H](O)[C@H](O)[C@H](O)CO (some centres undefined)	none (no result: PG9 Ab binder, NR2E3 ag-1, VLA-4 inh, NR2E3 ag-2)
COc1ccc(NC(=O)CSc2nc3cccnc3n2C)cc1	none
Cc1ccc(S(=O)(=O)NCC(=O)OCC(=O)c2ccc(Br)s2)cc1	NR2E3 ag-1 22 | NR2E3 agonist cf inactive | PPARg-NCOR2 ctr inactive
O=C(c1cc(S(=O)(=O)N2CCOCC2)ccc1Cl)N1CCc2ccccc2C1	none
CCC(CNc1cc(OC)cc2cccnc12)NC1CCCCC1 (centres undefined)	NR2E3 ag-1 21 | NR2E3 agonist cf inactive | PPARg-NCOR2 ctr inactive
Cc1cc(C)c(C#N)c(SCCS(=O)(=O)c2ccc(Cl)cc2)n1	none
COc1cccc2c(=S)c(CCC(C)=O)c(C)[nH]c12	NR2E3 ag-1 21 | NR2E3 agonist cf inactive | PPARg-NCOR2 ctr inactive
Cc1ccc(S(=O)(=O)c2nc(Nc3ccccc3N3CCOCC3)sc2Cl)cc1	none
CN(C)CCN1C(=O)C(O)=C(C(=O)c2cc3ccccc3o2)C1c1ccccn1 (centres undefined)	NR2E3 ag-1 27 (no result: PG9 Ab binder, NR1D1 modulator, NR2E3 ag-2) | NR2E3 agonist cf inactive | PPARg-NCOR2 ctr inactive
COc1ccc(OC)c(S(=O)(=O)N2CCCCC2C(=O)N2CCN(CCO)CC2)c1 (centres undefined)	none (no result: PG9 Ab binder, NR2E3 ag-1, VLA-4 inh, NR2E3 ag-2)
C=CCNC(=O)CSc1nc2sccc2c(=O)n1-c1ccccc1	NR2E3 ag-1 23 | NR2E3 agonist cf inactive | PPARg-NCOR2 ctr inactive
Cc1ccnc(SCC(=O)NC2CCCCCC2)n1	none
O=C(C1=C(O)C(=O)N(CCN2CCOCC2)C1c1ccc(Cl)cc1)c1cc2ccccc2o1 (centres undefined)	NR2E3 ag-1 20 | NR2E3 agonist cf 26 | PPARg-NCOR2 ctr 23
CCOC(=O)c1ccc(N2CSC3=C(C#N)C(c4cccs4)CC(=O)N3C2)cc1 (centres undefined)	NR2E3 ag-1 27 | NR2E3 agonist cf inactive | PPARg-NCOR2 ctr 38
Cc1ccc(-c2c3c(nc4sc(C(N)=O)c(N)c24)CCCC3)o1	NR2E3 ag-1 26 (no result: VLA-4 inh) | NR2E3 agonist cf inactive | PPARg-NCOR2 ctr inactive
CC(=O)NC(=S)Nc1ccc(-c2nc3ccc(C)cc3s2)cc1	none
O=C(COC(=O)c1ccc(F)c(S(=O)(=O)N2CCOCC2)c1)c1ccc(Cl)cc1	none
Cc1cc(C(=O)CSc2nnc(CCC(N)=O)n2C)c(C)n1C1CC1	none (no result: NR2E3 ag-1, VLA-4 inh)
O=C(CSc1nc2ccc(Cl)cc2[nH]1)Nc1ccc2c(c1)CCC2	NR2E3 ag-1 32 | NR2E3 agonist cf inactive | PPARg-NCOR2 ctr inactive
CC1=C(C#N)C(c2ccccc2)C2=C(N1)c1ccccc1C2=O (centres undefined)	none
NS(=O)(=O)c1ccc2nc(NC(=O)c3ccc4ncsc4c3)sc2c1	none (no result: PG9 Ab binder, NR1D1 modulator)
Cc1ccc(C(=O)C2=C(O)C(=O)N(Cc3ccccc3)C2c2cccnc2)o1 (centres undefined)	NR2E3 ag-1 40 (no result: PG9 Ab binder) | NR2E3 agonist cf inactive | PPARg-NCOR2 ctr inactive
Cc1c(F)cccc1NC(=O)CCCCCC1NC(=O)NC1C (centres undefined)	NR2E3 ag-1 97 | NR2E3 agonist cf 89 | PPARg-NCOR2 ctr 92
COc1cccc(NC(=O)CN(C)C(=O)c2ccc(-c3ccccc3Cl)o2)c1	none
CCOC(=O)c1c(-c2ccc(C)s2)csc1N	NR2E3 ag-1 68 | NR2E3 agonist cf inactive | PPARg-NCOR2 ctr inactive
